Test results: ChEMBL document CHEMBL1914423, “New imidazo[2,1-b]thiazole derivatives: synthesis, in vitro anticancer evaluation, and in silico studies” (Eur J Med Chem, 2011)

What was measured:
Assay type in all cases: functional
OVCAR-3 = experiment: Anticancer activity against human OVCAR3 cells after 48 hrs by SRB assay; conditions: OVCAR-3, 48 h
RPMI-8226 = experiment: Anticancer activity against human RPMI8226 cells after 48 hrs by SRB assay; conditions: RPMI-8226, 48 h
NCI-H23 = experiment: Anticancer activity against human NCI-H23 cells after 48 hrs by SRB assay; conditions: NCI-H23, 48 h
UACC-257 = experiment: Anticancer activity against human UACC257 cells after 48 hrs by SRB assay; conditions: UACC-257, 48 h
In short: (§1)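 NCI-60 five-dose mode: cells in RPMI 1640 with 5% FBS and 2 mM glutamine, plated at 5000–40,000 cells/well, and preincubated 24 h, with time-zero plates TCA-fixed. Drug given at five concentrations (10-fold or ½-log serial dilutions). Cold TCA fixation 60 min at 4 °C, SRB stain, Tris solubilization, A515. IC50 taken where [(Ti−Tz)/(C−Tz)]×100 = 50.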

MDA-MB-231 = experiment: Anticancer activity against human MDA-MB-231 cells after 48 hrs by SRB assay; conditions: MDA-MB-231, 48 h
In short: (§2)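 NCI five-dose screen. Cells in RPMI 1640 with 5% FBS and 2 mM L-glutamine, seeded at 5000–40,000 cells/well according to doubling time, then pre-incubated 24 h at 37 °C in 5% CO2. Drugs dissolved in DMSO, five concentrations by 10-fold or 1/2-log dilution. Cells fixed with TCA, SRB-stained, A515 read. IC50 solved from [(Ti−Tz)/(C−Tz)]×100 = 50.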

NCI-H522 = experiment: Anticancer activity against human NCI-H522 cells after 48 hrs by SRB assay; conditions: NCI-H522, 48 h
OVCAR-8 = experiment: Anticancer activity against human OVCAR8 cells after 48 hrs by SRB assay; conditions: OVCAR-8, 48 h
EKVX = experiment: Anticancer activity against human EKVX cells after 48 hrs by SRB assay; in short: as §2
TK-10 = experiment: Anticancer activity against human TK10 cells after 48 hrs by SRB assay; conditions: TK-10, 48 h; in short: as §1
HOP-62 = experiment: Anticancer activity against human HOP62 cells after 48 hrs by SRB assay; conditions: HOP-62, 48 h; in short: as §2
COLO 205 = experiment: Anticancer activity against human COLO205 cells after 48 hrs by SRB assay; conditions: COLO 205, 48 h; in short: as §2
MDA-MB-468 = experiment: Anticancer activity against human MDA-MB-468 cells after 48 hrs by SRB assay; conditions: MDA-MB-468, 48 h
SF-539 = experiment: Anticancer activity against human SF539 cells after 48 hrs by SRB assay; conditions: SF-539, 48 h
SNB-75 = experiment: Anticancer activity against human SNB75 cells after 48 hrs by SRB assay; conditions: SNB-75, 48 h
T47D = experiment: Anticancer activity against human T47D cells after 48 hrs by SRB assay; in short: as §1
HCT-15 = experiment: Anticancer activity against human HCT15 cells after 48 hrs by SRB assay; conditions: HCT-15, 48 h; in short: as §2
Malme-3M = experiment: Anticancer activity against human MALME-3M cells after 48 hrs by SRB assay; in short: as §2
NCI-H322M = experiment: Anticancer activity against human NCI-H322M cells after 48 hrs by SRB assay
SK-MEL-2 = experiment: Anticancer activity against human SK-MEL-2 cells after 48 hrs by SRB assay; conditions: SK-MEL-2, 48 h
MDA-MB-435 = experiment: Anticancer activity against human MDA-MB-435 cells after 48 hrs by SRB assay; conditions: MDA-MB-435, 48 h; in short: as §2
SK-MEL-28 = experiment: Anticancer activity against human SK-MEL-28 cells after 48 hrs by SRB assay; conditions: SK-MEL-28, 48 h
HOP-92 = experiment: Anticancer activity against human HOP92 cells after 48 hrs by SRB assay; conditions: HOP-92, 48 h; in short: as §2
HT-29 = experiment: Anticancer activity against human HT-29 cells after 48 hrs by SRB assay; conditions: HT-29, 48 h; in short: as §2
SR = experiment: Anticancer activity against human SR cells after 48 hrs by SRB assay; in short: as §1
PC-3 = experiment: Anticancer activity against human PC3 cells after 48 hrs by SRB assay; conditions: PC-3, 48 h
SW-620 = experiment: Anticancer activity against human SW620 cells after 48 hrs by SRB assay; conditions: SW-620, 48 h; in short: as §1
CAKI-1 = experiment: Anticancer activity against human Caki1 cells after 48 hrs by SRB assay; conditions: CAKI-1, 48 h; in short: as §2
MOLT-4 = experiment: Anticancer activity against human MOLT4 cells after 48 hrs by SRB assay; conditions: MOLT-4, 48 h
SF-268 = experiment: Anticancer activity against human SF268 cells after 48 hrs by SRB assay; conditions: SF-268, 48 h
[1] = read-out: LC50 (the source's name)

O=C(NCCNc1nccc(-c2c(-c3cccc(O)c3)nc3sccn23)n1)Nc1cccc(C(F)(F)F)c1
GI50 (OVCAR-3): 5.52 µM | TGI (OVCAR-3): 22.7 µM | CC50 (OVCAR-3; [1]): 87.3 µM | GI50 (RPMI-8226): 2.52 µM | LC50 (RPMI-8226): > 100 µM | TGI (RPMI-8226): 5.46 µM | GI50 (NCI-H23): 4.62 µM | LC50 (50% lethal concentration) (NCI-H23): > 100 µM | TGI (NCI-H23): 32.5 µM | GI50 (UACC-257): 2.51 µM | TGI (UACC-257): 6.94 µM | CC50 (UACC-257; [1]): 59.8 µM | GI50 (MDA-MB-231): 3.52 µM | TGI (MDA-MB-231): 12.3 µM | CC50 (MDA-MB-231; [1]): > 100 µM | GI50 (NCI-H522): 2.11 µM | TGI (NCI-H522): 5 µM | CC50 (NCI-H522; [1]): 20.9 µM | GI50 (OVCAR-8): 3.56 µM | TGI (OVCAR-8): 11 µM | CC50 (OVCAR-8; [1]): 37.6 µM | GI50 (EKVX): 4.16 µM | LC50 (EKVX): > 100 µM | TGI (EKVX): 36.6 µM | GI50 (TK-10): 3.66 µM | TGI (TK-10): 11.1 µM | CC50 (TK-10; [1]): 94.5 µM | GI50 (HOP-62): 8.33 µM | LC50 (concentration killing 50% of starting cells) (HOP-62): 61 µM | TGI (HOP-62): 23.4 µM | GI50 (COLO 205): 3.36 µM | TGI (COLO 205): 12 µM | CC50 (COLO 205; [1]): 59.5 µM | GI50 (MDA-MB-468): 1.67 µM | TGI (MDA-MB-468): 3.33 µM | CC50 (MDA-MB-468; [1]): 6.67 µM | GI50 (SF-539): 13.1 µM | TGI (SF-539): 36.9 µM | CC50 (SF-539; [1]): > 100 µM | GI50 (SNB-75): 2.5 µM | TGI (SNB-75): 12.7 µM | CC50 (SNB-75; [1]): 62.5 µM | GI50 (T47D): 6.52 µM | TGI (T47D): 25.6 µM | CC50 (T47D; [1]): 97.1 µM | GI50 (HCT-15): 4.26 µM | TGI (HCT-15): 24.1 µM | CC50 (HCT-15; [1]): > 100 µM | GI50 (Malme-3M): 2.09 µM | TGI (Malme-3M): 7.3 µM | CC50 (Malme-3M; [1]): 50.7 µM | GI50 (NCI-H322M): 6.13 µM | TGI (NCI-H322M): 26 µM | CC50 (NCI-H322M; [1]): > 100 µM | GI50 (SK-MEL-2): 2.8 µM | TGI (SK-MEL-2): 6.07 µM | CC50 (SK-MEL-2; [1]): 36 µM | GI50 (MDA-MB-435): 2.04 µM | TGI (MDA-MB-435): 4.94 µM | CC50 (MDA-MB-435; [1]): 41 µM | GI50 (SK-MEL-28): 2.68 µM | TGI (SK-MEL-28): 10 µM | CC50 (SK-MEL-28; [1]): 62.2 µM | GI50 (HOP-92): 2.19 µM | TGI (HOP-92): 9.38 µM | CC50 (HOP-92; [1]): > 100 µM | GI50 (HT-29): 3.45 µM | TGI (HT-29): 10.8 µM | CC50 (HT-29; [1]): 49.9 µM | GI50 (SR): 6.08 µM | TGI (SR): 40 µM | CC50 (SR; [1]): > 100 µM | GI50 (PC-3): 2.94 µM | TGI (PC-3): 12.6 µM | CC50 (PC-3; [1]): > 100 µM | GI50 (SW-620): 3.84 µM | TGI (SW-620): 13.4 µM | CC50 (SW-620; [1]): 64.5 µM | GI50 (CAKI-1): 14.2 µM | TGI (CAKI-1): 50.5 µM | CC50 (CAKI-1; [1]): > 100 µM | GI50 (MOLT-4): 3.6 µM | TGI (MOLT-4): 14.6 µM | CC50 (MOLT-4; [1]): > 100 µM | GI50 (SF-268): 3.45 µM | TGI (SF-268): 14.6 µM | CC50 (SF-268; [1]): > 100 µM
